In paper PMC9673105 (Poultry Science, 2022):
Where two headings read alike, the source gives them in different places.

Tests used:
[1] = system: hypothalamic neuropeptides; details: mouse; ref Lv et al., 2020; cited from earlier work
Siberian sturgeon = details: ref Tian et al., 2020, cited from earlier work
POMC = test: Hypothalamic POMC mRNA; type: in vivo; details: chicken
Summary of the method: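 3-wk-old male chicks, randomized into four groups (N ≥ 3), given test peptide intravenously at 10, 50 or 100 ng/g BW, or PBS as control. Hypothalami collected 6, 12 and 24 h post-injection. EvaGreen qRT-PCR with melting-curve and agarose-gel specificity checks. mRNA normalised to β-actin and expressed as fold of PBS group. One-way ANOVA with Dunnett's test.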

GALR2 = details: mouse; ref Lin et al., 2015; cited from earlier work
human GALR3 = details: ref Kim et al., 2014, Cohen et al., 2020; cited from earlier work
mice = details: cited from earlier work
Xenopus GALR3 = details: ref Kim et al., 2014, Cohen et al., 2020; cited from earlier work
GALR1 = details: ref Kim et al., 2014, cited from earlier work
[2] = system: hypothalamic neuropeptides; details: zebrafish; ref Zheng et al., 2017; cited from earlier work
tilapia GALR2a = details: ref Kim et al., 2014, Cohen et al., 2020; cited from earlier work
human GALR2 = details: ref Kim et al., 2014, Cohen et al., 2020; cited from earlier work
[3] = system: hypothalamic neuropeptides; details: goldfish; ref Wong et al., 2013; cited from earlier work
[4] = cited from earlier work
[5] = system: hypothalamic neuropeptides; details: orange-spotted grouper; ref Li et al., 2016; cited from earlier work
goldfish = details: injection, ref Wong et al., 2013; cited from earlier work
zebrafish GALR2b = details: ref Kim et al., 2014, Cohen et al., 2020; cited from earlier work
tilapia GALR2b = details: ref Kim et al., 2014, Cohen et al., 2020; cited from earlier work
Xenopus GALR2b = details: ref Kim et al., 2014, Cohen et al., 2020; cited from earlier work
[6] = system: luteinizing hormone (LH) release; details: ewe; ref Lomet et al., 2020; cited from earlier work
zebrafish GALR2a = details: ref Kim et al., 2014, Cohen et al., 2020; cited from earlier work

SPX: Spexin, novel neuropeptide; mature peptide with 14 amino acid residues, of various species in cited literature
POMC mRNA level [1]: failed to change the mRNA level of POMC
feed consumption (Siberian sturgeon; injection): observably decreased
feeding (Siberian sturgeon; intraperitoneal (IP) injection): feeding inhibition
POMC mRNA level (in words) (POMC): failed to change the mRNA level of POMC
bowel movement via SPX-dependent GALR2 activation (GALR2): could enhance bowel movement
receptor activation (human GALR3): could activate
feeding (mice; intraperitoneal (IP) injection, ref Lv et al., 2020, Wong et al., 2021b): feeding inhibition
feed intake (mice; peripheral, ref Lv et al., 2020): suppresses feed intake
receptor activation (Xenopus GALR3): could activate
receptor activation (GALR1; GALR1, Cohen et al., 2020): not GALR1
activation of GALR1 (GALR1): incompetent in activating GALR1
POMC expression [2]: could elevate POMC expression
receptor activation (tilapia GALR2a): could activate
receptor activation (human GALR2): could activate
POMC expression [3]: could elevate POMC expression
body weight ([4]; rodents with diet-induced obesity, ref Walewski et al., 2014): lose weight
body weight ([4]; rodents, ref Kolodziejski et al., 2021): weight loss
POMC expression [5]: could elevate POMC expression
feed consumption (goldfish): observably decreased
receptor activation (zebrafish GALR2b): could activate
receptor activation (tilapia GALR2b): could activate
receptor activation (Xenopus GALR2b): could activate
basal and KISS-induced luteinizing hormone (LH) release [6]: does not impact
receptor activation (zebrafish GALR2a): could activate
